In ChEMBL document CHEMBL1141377 (J Nat Prod, 2007):
Activity calls are given as the source filed them. The rule behind the calls is not given here.

Columns and labels:
20S proteasome = experiment: Inhibition of human 20S proteasome; type: subcellular
[1] = Stability in neutral pH after 24 hrs; type: physicochemical; settings: read-out: Stability
Summary of the method: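 Compound solutions in 20% MeOH incubated in horse serum or water at pH 7 for 24 h. Recovery estimated by HPLC.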

NCI-H460 = experiment: Cytotoxicity against human H460 cell line; type: functional, cell-based
MDA-MB-231 = experiment: Cytotoxicity against human MDA-MB-231 cell line; type: functional, cell-based
PBMC = experiment: Inhibition of LPS-induced TNFalpha production in human PBMC; type: functional, cell-based
Summary of the method: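 Human PBMC isolated from heparinized healthy-donor blood on 80% Percoll, washed twice in PBS, in RPMI1640 with 10% heat-inactivated FCS. Cells preincubated 1 h with compound or DMSO (final 0.1%), then stimulated with LPS (1 μg/mL). After overnight culture, supernatant TNF-α measured. IC50 reported.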

HCT-116 = experiment: Cytotoxicity against human HCT116 cell line; type: cell-based
Trypsin (Homo sapiens) = Trypsin (Homo sapiens) (UniProt P07477+P07478+P35030); experiment: Inhibition of trypsin up to 100 uM; type: protein assay
Homo sapiens = organism: Homo sapiens; experiment: Inhibition of chymotrypsin up to 100 uM
[2] = Stability in neutral pH after 48 hrs; type: physicochemical; settings: read-out: Stability
[3] = Stability in alkaline pH after 48 hrs; type: physicochemical; settings: read-out: Stability

| SMILES | IC50 (20S proteasome) | remaining at 24 h [1] | IC50 (NCI-H460) | IC50 (MDA-MB-231) | IC50 (PBMC) | Activity (HCT-116) | Activity (Trypsin (Homo sapiens)) | Activity (Homo sapiens) | remaining at 48 h [2] | remaining at 48 h [3] |
| --- | --- | --- | --- | --- | --- | --- | --- | --- | --- | --- |
| CCCCCC[C@H]1C(=O)N[C@@]2([C@@H](O)[C@@H]3C=CCCC3)C(=O)O[C@@]12C [CINNABARAMIDE A] | 1 nM | 50% | 1000 nM | 1000 nM | 500 nM | 10 nM | inactive | inactive |  |  |
| CCCCCC(O)[C@H]1C(=O)N[C@@]2([C@@H](O)[C@@H]3C=CCCC3)C(=O)O[C@@]12C (stereo partly specified) [CINNABARAMIDE B] | 245 nM | 50% |  |  |  |  | inactive | inactive |  |  |
| CCCCCC[C@H]1C(=O)N[C@@]2(C[C@@H]3C=CCCC3)C(=O)O[C@@]12C [CINNABARAMIDE C] | 12 nM | 50% |  |  |  |  | inactive | inactive |  |  |
| CCCCCC(O)[C@H]1C(=O)N[C@](C(=O)O)([C@@H](O)[C@@H]2C=CCCC2)[C@@]1(C)O (stereo partly specified) [CINNABARAMIDE D] | 100 nM |  |  |  |  |  | inactive | inactive |  |  |
| CCCCCC[C@H]1C(=O)N[C@](C(=O)O)([C@@H](O)[C@@H]2C=CCCC2)[C@@]1(C)O [CINNABARAMIDE E] | 136 nM |  |  |  |  |  | inactive | inactive |  |  |
| CCCCCC[C@H]1C(=O)N[C@](C(=O)SC[C@H](NC(C)=O)C(=O)O)([C@@H](O)[C@@H]2C=CCCC2)[C@@]1(C)O [CINNABARAMIDE F] | 6 nM |  |  |  |  |  | inactive | inactive | > 90% |  |
| CCCCCC[C@H]1C(=O)N[C@](C(=O)SC[C@H](NC(C)=O)C(=O)OC)([C@@H](O)[C@@H]2C=CCCC2)[C@@]1(C)O [CINNABARAMIDE G] | 0.6 nM |  |  |  |  |  | inactive | inactive | 90% | 45% |
